Source: PubChem BioAssay
Compounds with a hit are over-represented: about 2.5% of the library has one in this group of screens.
eLon inh: inhibits E. coli Lon protease; inhibition, % at 7.94 µM; P0A9M0; 0.42% of 360,000 active; purified E. coli Lon protease, fluorescence polarization; in the data active means inhibition above about 13%, passing the limit was not always enough;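 further: 0% = enzyme with probe and DMSO and 100% = no enzyme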
PRMT1 inh: blocks human protein arginine methyltransferase 1; inhibition, % at 2.79 µM; AID 652257; recombinant PRMT1, activity-based probe fluorescence polarization; 1.3% of 370,000 active;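 active means inhibition above about 21% made by adding two undisclosed values, limit read from the data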
Target sequence (Q99873 whole entry, looked up): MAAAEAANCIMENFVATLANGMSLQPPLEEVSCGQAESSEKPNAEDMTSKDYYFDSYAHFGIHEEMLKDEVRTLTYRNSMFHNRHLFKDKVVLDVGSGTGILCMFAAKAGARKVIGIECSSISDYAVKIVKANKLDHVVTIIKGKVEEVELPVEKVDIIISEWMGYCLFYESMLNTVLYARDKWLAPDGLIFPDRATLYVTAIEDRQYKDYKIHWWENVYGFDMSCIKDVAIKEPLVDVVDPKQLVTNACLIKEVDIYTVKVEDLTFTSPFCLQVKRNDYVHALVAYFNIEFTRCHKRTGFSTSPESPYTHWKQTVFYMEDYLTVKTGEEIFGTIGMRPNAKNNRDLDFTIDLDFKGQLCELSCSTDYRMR
PAD4 FP inh: inhibitors of human PAD4. 0.41% of 330,000 active. recombinant PAD4, RCA probe fluorescence polarization. inhibition, % at 6.36 µM. Q9UM07. AID 485272;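 active means percent inhibition above a cutoff equal to the mean of all tested compounds plus 3 SD, cut at about 15% in these data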;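 further: 0% = PAD4 with RCA probe and DMSO and 100% = probe without PAD4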
GSTO1 counter: GSTO1 inhibition, counter-screen for RBBP9 inhibitors; P78417; recombinant GSTO1, activity-based probe fluorescence polarization; inhibition, % at 5.96 µM; 1.1% of 300,000 active; AID 1974;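 active means inhibition above the campaign mean inhibition plus 3 SD, cut at about 35% in these data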;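 further: 0% = GSTO1-1 with DMSO and 100% = wells lacking GSTO1-1 enzyme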
Target sequence (P78417 whole entry, looked up): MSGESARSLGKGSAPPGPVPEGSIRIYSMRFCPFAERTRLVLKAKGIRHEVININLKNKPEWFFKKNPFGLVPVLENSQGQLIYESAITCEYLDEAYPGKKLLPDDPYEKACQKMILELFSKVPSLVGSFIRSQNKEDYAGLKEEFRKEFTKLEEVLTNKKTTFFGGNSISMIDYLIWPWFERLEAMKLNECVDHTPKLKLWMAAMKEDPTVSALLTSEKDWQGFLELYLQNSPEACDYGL
TDP2 absorb: TDP2 (human) inhibition, absorbance primary screen; 0.34% of 370,000 active; recombinant TDP2, T5PNP hydrolysis, p-nitrophenol absorbance 415 nm; inhibition, % at 12.8 µM; O95551;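 active means inhibition above the mean of all tested compounds plus 3 SD, set per campaign, cut at about 25% in these data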;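 further: 0% = DMSO with enzyme and 100% = buffer with substrate but no TDP2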
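Assay system: Recombinant human TDP2 | Quantity: 120 nM TDP2 per well | Incubation: 2 h at 37 °C | Signal: Epi absorbance | Evaluation: Percent inhibition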
GSTO1 confirm: confirmation of human GSTO1 inhibitors; shares compounds with GSTO1 counter; recombinant GSTO1, probe fluorescence polarization; inhibition, % at 5.96 µM; 54% of 2,400 active;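 active means inhibition above the primary screen's cutoff, its mean inhibition plus 3 SD, cut at about 35% in these data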;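 further: loss of polarization as inhibitors block binding of rhodamine sulfonate ester activity probe; 0% = GSTO1 with DMSO and 100% = wells lacking GSTO1 enzyme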
GSTO1 ABPP inh: blocks recombinant human glutathione S-transferase omega 1; shares compounds with GSTO1 counter; recombinant GSTO1, gel ABPP SE-Rh probe fluorescence; inhibition, % at 1 µM; 30% of 130 active;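 active means inhibition of the enzyme GSTO1 above about 75%, limit read from the data; inactive means inhibition below that limit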
Starred values were filed as active, the others as inactive; x = not tested or not shown.

SMILES | eLon inh | PRMT1 inh | PAD4 FP inh | GSTO1 counter | TDP2 absorb | GSTO1 confirm | others
O=C(CSc1ccc(-c2ccco2)nn1)N1CCCC1 | -3 | 11 | -3 | 10 | -2 | x
O=C(NCc1ccccn1)Nc1ccc(Cl)c(Cl)c1 | -3 | -5 | 4 | -8 | 0 | x
CC(=O)Nc1c(S(=O)(=O)c2ccccc2)c2nc3ccccc3nc2n1Cc1ccccc1 | -2 | 6 | 1 | 1 | 2 | x
C[C@@H]1COc2cc(N3CCSCC3)ccc2S(=O)(=O)N1C | x | 1 | x | x | 7 | x
CCCCN1CN2Cc3cc(OC)ccc3C2CS1(=O)=O (stereo unspecified) | x | 0 | x | x | 10 | x
Cc1cccc2nc(CSc3ccc(Cl)cc3)cn12 | 5 | -3 | -6 | -12 | -11 | x
c1ccc2c(c1)N=C(N1CCN(Cc3ccc4c(c3)OCO4)CC1)c1ccccc1S2 | x | 0 | x | x | -3 | x
C=CCN(CC=C)C(=O)CN1C(=O)NC(C)(c2ccc3cc(OC)ccc3c2)C1=O (stereo unspecified) | 3 | -2 | -2 | -6 | -1 | x
Cc1cccc(C)c1NC(=O)C1(C)CSCC(=O)N1CC(F)(F)F (stereo unspecified) | x | 2 | x | x | 1 | x
CS(=O)(=O)N1c2ccccc2C[C@H]1Cc1cc2ccccc2o1 | x | 1 | x | x | -3 | x
COc1ccc(N2C3=C(CC4=C2CCCC4=O)C(=O)CCC3)cc1 | -3 | 10 | 7 | 58* | 6 | 2
CC(N=Cc1cccc(O)c1O)c1ccccc1 (stereo unspecified) | 10 | x | 7 | 77* | x | 54*
O=C(Nc1ccccc1)c1ccc2nc(-c3ccco3)c(-c3ccco3)nc2c1 | -11 | 38* | -19 | 57* | 3 | 13
Cc1ccc(/C=N/n2c(-c3ccccc3)n[nH]c2=S)cc1 | -1 | 16 | 6 | 4 | -10 | x
NC(=S)c1cc2ccc(O)cc2oc1=O | -195 | 3 | x | x | -5 | x
CCOc1ccc(NC(=O)C(c2ccccn2)N(C(=O)CCl)c2ccc(OCC)cc2)cc1 (stereo unspecified) | 2 | x | -8 | 43* | x | 10
CC(=O)Nc1cccc(C(C)C2=CCCCC2)c1 (stereo unspecified) | x | 1 | x | x | -11 | x
S=C(NCC1CCCO1)c1ccc(Br)cc1 (stereo unspecified) | 6 | 11 | -2 | -1 | 2 | x
CC(C)c1ccc(S(=O)(=O)/N=C2\C=C(NS(=O)(=O)c3ccccc3)C(=O)c3ccccc32)cc1 | 1 | -5 | 1 | 79* | 25* | 75*
CCOC(=O)N1CCC(N2C(=O)c3ccccc3C2Nc2cc(C(=O)OC)cc(C(=O)OC)c2)CC1 (stereo unspecified) | 2 | -3 | -1 | 59* | -13 | -1
O=C1CC(NC(=O)C(F)(F)F)=NN1c1ccccc1 | -3 | 5 | -13 | 44* | 8 | 10
Cc1c(Cl)cnc(NC(=O)CSc2nnnn2C)c1Cl | 0 | 3 | -3 | x | -11 | x
O=C(OCc1cn(Cc2ccc(F)cc2)nn1)N1CCOCC1 | x | -1 | x | x | -4 | x
O=C(Nc1c(-c2ccccc2)nc2ncccn12)C1CC1 | x | 2 | x | x | 3 | x
COc1cc(C2Nc3cccc4cccc(c34)N2)cc(OC)c1OC(C)=O | 5 | 7 | -7 | 49* | -3 | 4
SMILES | eLon inh | PRMT1 inh | PAD4 FP inh | GSTO1 counter | TDP2 absorb | GSTO1 confirm | others
COc1ccc(-n2nc3ccc(N)cc3n2)cc1Cl | -5 | 10 | -4 | 53* | 22 | 49*
CC(CCN1CCC(C(O)(c2ccccc2)c2ccccc2)CC1)Oc1ccccc1C#N (stereo unspecified) | x | 2 | x | x | 0 | x
CCCCOCCCNC(=O)C[C@H]1C[C@@]2(C(=O)OC)C(=C[C@H](C(C)(C)C)O[C@@H]2C)N(Cc2ccc(Cl)cc2Cl)C1=O | x | 2 | x | x | -1 | x
CC1(OC(=O)C2CCCC2)C(=O)C=C2C=C(c3ccsc3)N(CC3CC3)C=C2C1=O (stereo unspecified) | 9 | 6 | 11 | 40* | 20 | 25
Cc1nnc(SCC(=O)c2cc(C)n(-c3c(C)n(C)n(-c4ccccc4)c3=O)c2C)s1 | -1 | 1 | 3 | 38* | -3 | 27
O=[N+]([O-])c1ccc(C=Nc2ccccc2)cc1 | 6 | 0 | x | x | 4 | x
COc1ccc(C(C(=O)NC2CCCCC2)N(C(=O)CCl)c2cccc(Cl)c2)cc1 (stereo unspecified) | -10 | 2 | 4 | 81* | -3 | 90* | GSTO1 ABPP inh=83*
COC(=O)C[C@H]1CC[C@H]2[C@H](COc3ccc(NS(=O)(=O)c4cccc(F)c4)cc3C(=O)N2C)O1 | x | -1 | x | x | -1 | x
COc1cc(/C=N/Nc2nc3ccccc3s2)cc([N+](=O)[O-])c1O | 10 | 6 | -3 | 48* | -16 | 50*
CCOC(=O)C1=C(Cc2ccc(F)cc2)C(=O)c2ccccc2C1=O | -9 | 79* | -37 | 38* | 31* | 4
COc1ccc(CN=Cc2[nH]c3ccc(Br)c(Cl)c3c2O)cc1 | -65 | 4 | -20 | 52* | 15 | 2
O=C1C2C3C=CC(O3)C2C(=O)N1Nc1ccccc1 (stereo unspecified) | -10 | 20 | x | x | 5 | x
C[C@@H]1CCCCO[C@@H](CN(C)Cc2ccc(Cl)c(Cl)c2)[C@@H](C)CN([C@H](C)CO)C(=O)c2cc(NC(=O)CCC(F)(F)F)ccc2O1 | 0 | 2 | x | x | -2 | x
Cc1ccc(S(=O)(=O)N(CC2CO2)c2ccccc2[N+](=O)[O-])cc1 (stereo unspecified) | -1 | -3 | -4 | 78* | 8 | 93* | GSTO1 ABPP inh=28
Cc1c(C=O)c(Cl)n(C)c(=O)c1C#N | -3 | 7 | 27* | 53* | 39* | 84*
CCOC(=O)NC1(NCC(C)C)Oc2ccccc2O1 | -4 | 18 | 1 | 48* | -10 | 3
O=C(c1cccc(Oc2ccccc2)c1)N1CCC(Oc2cccnc2)CC1 | x | -2 | x | x | 10 | x
O=C(CCc1ccccc1-c1ccccc1CCNC(=O)COCc1ccccc1)NCc1ccccc1 | x | 0 | x | x | 3 | x
CCc1[nH]nc2c1C(c1ccc(C)o1)C(C#N)=C(N)O2 (stereo unspecified) | -1 | -3 | -3 | 12 | 7 | x
CC(NC(=O)C1CC1)C(c1cccs1)N1CCOCC1 (stereo unspecified) | -19 | -1 | -3 | 85* | 1 | 7
c1ccc(COCCC2CO2)cc1 (stereo unspecified) | x | x | 0 | 61* | x | 72* | GSTO1 ABPP inh=59
COc1ccc(S(=O)(=O)n2nc(OC(=O)c3ccccc3)cc2N)cc1 | 7 | 1 | -3 | -4 | 0 | x
COC(=O)[C@H](CC(C)C)N(CCc1cn(Cc2ccc(C)cc2)nn1)S(=O)(=O)c1ccc(F)cc1Br | x | 0 | x | x | -1 | x
